We go through 3 compounds from paper PMC7557999 (ACS Omega, 2020).

Structures are written as SMILES.

One test concerns p-ERK. Description: Western blotting of ERK phosphorylation in MCF7 cells. In kind it is cell-based, Human. The conditions noted are these: MCF7 cells, 1.5, 7.5 and 15 μM, 24 h. Summed up: (§1)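 MCF7 cells were treated for 24 h with 0, 1.5, 7.5 or 15 μM test compound. Lysates were immunoblotted with antibodies to c-JUN, p-ERK and total ERK, with GAPDH as internal control.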
The target in a further test is T1, LYP (Homo sapiens, UniProt Q9Y2R2).
T1 sequence (Q9Y2R2 24-289 limits assumed): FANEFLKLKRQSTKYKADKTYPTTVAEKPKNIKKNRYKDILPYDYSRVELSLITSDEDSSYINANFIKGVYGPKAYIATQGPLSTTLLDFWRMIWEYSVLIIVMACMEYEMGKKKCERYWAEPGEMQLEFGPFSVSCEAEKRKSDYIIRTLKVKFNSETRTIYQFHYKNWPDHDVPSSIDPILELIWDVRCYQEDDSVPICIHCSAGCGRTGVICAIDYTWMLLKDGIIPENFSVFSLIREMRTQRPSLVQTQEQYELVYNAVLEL
The test can be described thus: PTP activity assay. In kind it is biochemical. Put shortly:
(§2)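 Human catalytic domains were His-tagged, expressed in E. coli BL21(DE3) with 0.4 mM IPTG overnight at 20 °C, and purified under native conditions. The pNPP hydrolysis buffer was 10 mM NaAc-HAc, 1 mM EDTA, 1 mM DTT, pH 5.5, with 0.1 vol % test compound or DMSO at 37 °C. A405 was read every 20 s for 30 min.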

For a further test, the target named is T2, STEP (Homo sapiens, UniProt P54829).
T2 sequence (P54829 300-555 limits assumed): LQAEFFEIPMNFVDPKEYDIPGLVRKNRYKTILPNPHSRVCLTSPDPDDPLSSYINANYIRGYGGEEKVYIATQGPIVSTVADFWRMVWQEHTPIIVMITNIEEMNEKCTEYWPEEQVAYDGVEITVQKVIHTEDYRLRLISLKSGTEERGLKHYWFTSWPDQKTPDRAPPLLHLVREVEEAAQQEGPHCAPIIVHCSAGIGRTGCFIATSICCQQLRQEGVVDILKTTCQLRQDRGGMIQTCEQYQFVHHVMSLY
Description: PTP activity assay. In kind it is biochemical. Put shortly: as §2

A further test concerns the target T3, SHP2 (Homo sapiens, UniProt Q06124).
T3 sequence (Q06124 247-517 limits assumed): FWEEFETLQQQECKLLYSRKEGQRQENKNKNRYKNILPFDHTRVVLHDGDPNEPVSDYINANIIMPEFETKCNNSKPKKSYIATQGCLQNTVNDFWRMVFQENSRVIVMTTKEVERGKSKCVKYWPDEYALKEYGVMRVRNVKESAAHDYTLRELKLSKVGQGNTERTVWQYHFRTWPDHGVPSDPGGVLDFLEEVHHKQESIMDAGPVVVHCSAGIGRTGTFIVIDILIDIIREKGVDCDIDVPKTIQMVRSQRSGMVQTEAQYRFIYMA
Description: PTP activity assay. The settings on record: for inhibition type (Lineweaver–Burk plot), SHP2: Lineweaver–Burk plot analysis. The test is classed as biochemical. Put shortly:
as §2

The next test concerns the target T4, SHP1 (Homo sapiens, UniProt P29350).
T4 sequence (P29350 244-515 limits assumed): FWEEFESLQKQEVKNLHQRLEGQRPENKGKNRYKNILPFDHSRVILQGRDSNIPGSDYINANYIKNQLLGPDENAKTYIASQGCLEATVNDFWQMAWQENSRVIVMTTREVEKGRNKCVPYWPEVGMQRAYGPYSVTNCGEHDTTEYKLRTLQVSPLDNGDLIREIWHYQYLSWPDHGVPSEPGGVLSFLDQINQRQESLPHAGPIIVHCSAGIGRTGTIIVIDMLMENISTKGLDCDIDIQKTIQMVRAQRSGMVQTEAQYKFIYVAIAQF
Description: PTP activity assay. In kind it is biochemical. The conditions noted are these: for inhibition type (Lineweaver–Burk plot), SHP1: Lineweaver–Burk plot analysis. Summed up:
as §2

A further test has as its system c-JUN. Description: Western blotting of c-JUN in MCF7 cells. The test is classed as cell-based, Human. The conditions noted are these: MCF7 cells, 1.5, 7.5 and 15 μM, 24 h. Put shortly: as §1
For orientation: Immunoblotting shows a protein as a band on a membrane.

Test [1] relates to MCF7 cells. Description: RNA sequencing assay of treated MCF7 cells. The conditions noted are these: vs control, three repeats. In kind it is cell-based, Human. Put shortly:
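MCF7 cells were treated with test compound alongside a control group, three repeats per group. Libraries were prepared with NEBNext Ultra and sequenced on an Illumina HiSeq. Differential expression used DESeq/Cuffdiff with cutoffs of log2 fold change >1 or […], Q value <0.05 and FPKM >1.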

Test [2] deals with MCF7 cells. The test can be described thus: MTT assay, MCF7 cell proliferation. In kind it is cell-based. The settings on record: Homo sapiens, MCF7, 24 h, read-out: IC50, MCF7 cell proliferation. Summed up:
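MCF7 cells were grown in DMEM or RPMI-1640 with 10% FBS at 37 °C and 5% CO2, then seeded in 96-well plates. Test compound was added at various amounts, with DMSO as vehicle, for 24 h. MTT (5 mg/mL stock) was added for 4 h, then SDS-HCl overnight. A570 was read and IC50 calculated by the plate reader. Values are mean ± SD of triplicate assays.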
(Tetrazolium dyes change colour on reduction, which living cells bring about.)

In another test the target is T5, PTP1B (Homo sapiens, UniProt P18031).
T5 sequence (P18031 3-277 limits assumed): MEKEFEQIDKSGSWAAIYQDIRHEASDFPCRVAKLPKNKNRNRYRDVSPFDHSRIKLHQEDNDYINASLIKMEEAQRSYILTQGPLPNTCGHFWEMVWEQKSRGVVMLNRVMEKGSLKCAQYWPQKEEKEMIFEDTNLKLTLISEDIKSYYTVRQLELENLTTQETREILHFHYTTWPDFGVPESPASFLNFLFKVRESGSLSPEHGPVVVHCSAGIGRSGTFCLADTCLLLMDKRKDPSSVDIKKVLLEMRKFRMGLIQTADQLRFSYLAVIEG
Description: PTP activity assay. The conditions noted are these: for inhibition type (Lineweaver–Burk plot), PTP1B: Lineweaver–Burk plot analysis. In kind it is biochemical. Summed up:
as §2

Test [3] concerns MCF7 cells. The test can be described thus: Colony formation assay. The test is classed as cell-based, Human. The settings on record: 0.15, 0.45 and 0.75 μM, 6 days.

Regarding `CC(=O)OC[C@]12Oc3c(-c4ccc(O)c5c4O[C@@]4(COC(C)=O)C(=C(O)C[C@@H](C)[C@H]4OC(C)=O)C5=O)ccc(O)c3C(=O)C1=C(O)C[C@@H](C)[C@H]2OC(C)=O` [PXA, Phomoxanthone A], the “ERK phosphorylation (western blot)” value in the test on p-ERK is listed as “increased ERK phosphorylation”. Besides, the IC50 against LYP is above 150 µM. Moreover, at STEP, the IC50 is above 150 µM. At SHP2, the IC50 worked out at 20.5 ± 4.45 µM and the “inhibition type (Lineweaver–Burk plot), SHP2” value was “noncompetitive inhibitors”. Further, on SHP1, the IC50 worked out at 36.5 ± 2.02 µM and the “inhibition type (Lineweaver–Burk plot), SHP1” value is recorded as “competitive inhibitors”. Besides, the “JUN protein expression (western blot)” value with c-JUN is given as “upregulated the JUN protein expression”. In the test with MCF7 cells [1], the “CXCL2 log 2 fold change” value worked out at 3.24, the “CXCL3 log 2 fold change” value stood at 1.65, the “CXCL8 log 2 fold change” value is 5.45 and the “CXCL10 log 2 fold change” value is 6.84. Moreover, in the test on MCF7 cells [1], the “DDIT3 log 2 fold change” value was found to be 2.87, the “GADD45A log 2 fold change” value was determined as 1.41, the “IFI16 log 2 fold change” value is 1.18 and the “IFI27 log 2 fold change” value was found to be 4.22. For the same compound, in the test with MCF7 cells [1], the “IL1A log 2 fold change” value worked out at 4.78, the “IL1B log 2 fold change” value is 3.30, the “IL6 log 2 fold change” value came out at 4.00 and the “IL18 log 2 fold change” value is 1.78. In addition, in the test with MCF7 cells [1], the “IL24 log 2 fold change” value is 6.37, the “IL32 log 2 fold change” value is 1.57, the “IL33 log 2 fold change” value worked out at 4.45 and the “IRF1 log 2 fold change” value came out at 1.50. Further, in the test on MCF7 cells [1], the “IRF7 log 2 fold change” value stood at 2.76, the “JUN log 2 fold change” value is listed as 3.32, the “NFKB2 log 2 fold change” value is listed as 1.62 and the “RELB log 2 fold change” value stood at 2.43. The “XAF1 log 2 fold change” value in the test with MCF7 cells [1] amounted to 4.83. For the same compound, the IC50 in the test on MCF7 cells [2] is 16.4 ± 1.96 µM. Further, at PTP1B, the IC50 turned out to be 13 ± 1.13 µM and the “inhibition type (Lineweaver–Burk plot), PTP1B” value is listed as “noncompetitive inhibitors”. The “colony formation of MCF7 cells” value in the test with MCF7 cells [3] is on record as “significantly reduced the colony formation”.
`CC(=O)OC[C@]12Oc3ccc(-c4ccc(O)c5c4O[C@@]4(COC(C)=O)C(=C(O)C[C@@H](C)[C@H]4OC(C)=O)C5=O)c(O)c3C(=O)C1=C(O)C[C@@H](C)[C@H]2OC(C)=O` [PXB, Phomoxanthone B]: the “ERK phosphorylation (western blot)” value in the test on p-ERK was “increased ERK phosphorylation”. On LYP, this compound displayed an IC50 above 150 µM. The IC50 against STEP is above 150 µM. Further, at SHP2, the IC50 came to 11.9 ± 3.02 µM and the “inhibition type (Lineweaver–Burk plot), SHP2” value was “noncompetitive inhibitors”. Further, at SHP1, the IC50 was 32.1 ± 3.74 µM and the “inhibition type (Lineweaver–Burk plot), SHP1” value is on record as “competitive inhibitors”. The “JUN protein expression (western blot)” value in the test on c-JUN was “upregulated the JUN protein expression”. In the test with MCF7 cells [1], the “CXCL2 log 2 fold change” value is 3.19, the “CXCL3 log 2 fold change” value stood at 1.58, the “CXCL8 log 2 fold change” value turned out to be 5.22 and the “CXCL10 log 2 fold change” value is 5.96. Besides, in the test on MCF7 cells [1], the “DDIT3 log 2 fold change” value is given as 2.92, the “GADD45A log 2 fold change” value amounted to 1.39, the “IFI16 log 2 fold change” value is 1.15 and the “IFI27 log 2 fold change” value was found to be 4.02. For the same compound, in the test with MCF7 cells [1], the “IL1A log 2 fold change” value is 4.87, the “IL1B log 2 fold change” value worked out at 3.23, the “IL6 log 2 fold change” value is recorded as 3.98 and the “IL18 log 2 fold change” value stood at 1.73. Further, in the test with MCF7 cells [1], the “IL24 log 2 fold change” value is given as 7.08, the “IL32 log 2 fold change” value was 1.56, the “IL33 log 2 fold change” value was 4.82 and the “IRF1 log 2 fold change” value is 1.34. For the same compound, in the test on MCF7 cells [1], the “IRF7 log 2 fold change” value is listed as 2.53, the “JUN log 2 fold change” value is 3.16, the “NFKB2 log 2 fold change” value came out at 1.69 and the “RELB log 2 fold change” value was 2.51. In the test with MCF7 cells [1], the “XAF1 log 2 fold change” value is recorded as 4.41. For the same compound, the IC50 with MCF7 cells [2] came out at 16.2 ± 2.59 µM. In addition, on PTP1B, the IC50 was 14.3 ± 2.2 µM and the “inhibition type (Lineweaver–Burk plot), PTP1B” value was “noncompetitive inhibitors”. Also, the “colony formation of MCF7 cells” value in the test with MCF7 cells [3] is on record as “significantly reduced the colony formation”.
`O=c1[nH]cc(F)c(=O)[nH]1` [5-fluorouracil, reference compound]: the IC50 in the test on MCF7 cells [2] was determined as 25.1 ± 8.8 µM.
